From ChEMBL document CHEMBL3621107, “Ring fusion strategy for synthesis and lead optimization of sulfur-substituted anthra[1,2-c][1,2,5]thiadiazole-6,11-dione derivatives as promising scaffold of antitumor agents” (Eur J Med Chem, 2015)

How the values were obtained:
[1] = tested on: M14; experiment: Cytotoxicity against human M14 cells assessed as cell growth at 10 uM after 48 hrs by SRB assay relative to control; type: functional; settings: M14, 48 h, read-out: Activity
Outline: (§1)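 First-stage NCI-60 screen by the NCI Developmental Therapeutics Program. Each compound was tested once at a single concentration of 10 μM against the 60-cell-line panel. Growth percentage was reported for each cell line.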

[2] = tested on: SK-MEL-2; experiment: Cytotoxicity against human SK-MEL-2 cells assessed as cell growth at 10 uM after 48 hrs by SRB assay relative to control; type: functional; settings: SK-MEL-2, 48 h, read-out: Activity
Outline: (§2)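 First-stage NCI DTP one-dose screen against the 60 human tumour cell line panel. Compounds were tested at a single 10 μM level, and results are given as growth percentage.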

[3] = tested on: UACC-257; experiment: Cytotoxicity against human UACC257 cells assessed as cell growth at 10 uM after 48 hrs by SRB assay relative to control; type: functional; settings: UACC-257, 48 h, read-out: Activity
Outline: (§3)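 NCI-60 one-dose screen run by NCI DTP: each cell line exposed to a single 10 µM dose, and percentage growth recorded against untreated growth.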

[4] = tested on: SK-OV-3; experiment: Cytotoxicity against human SKOV3 cells assessed as cell growth at 10 uM after 48 hrs by SRB assay relative to control; type: functional; settings: SK-OV-3, 48 h, read-out: Activity; outline: as §2
[5] = tested on: 786-0; experiment: Cytotoxicity against human 786-0 cells assessed as cell growth at 10 uM after 48 hrs by SRB assay relative to control; type: functional; settings: 786-0, 48 h, read-out: Activity; outline: as §1
[6] = tested on: A498; experiment: Cytotoxicity against human A498 cells assessed as cell growth at 10 uM after 48 hrs by SRB assay relative to control; type: functional; settings: A498, 48 h, read-out: Activity; outline: as §1
[7] = tested on: PC-3; experiment: Cytotoxicity against human PC3 cells assessed as cell growth at 10 uM after 48 hrs by SRB assay relative to control; type: functional; settings: PC-3, 48 h, read-out: Activity; outline: as §2
[8] = tested on: MDA-MB-231; experiment: Cytotoxicity against human MDA-MB-231 cells assessed as cell growth at 10 uM after 48 hrs by SRB assay relative to control; type: functional; settings: MDA-MB-231, 48 h, read-out: Activity; outline: as §2
[9] = Cytotoxicity against human Hs578T cells assessed as cell growth at 10 uM after 48 hrs by SRB assay relative to control; type: functional; settings: Hs-578T, read-out: Activity; outline: as §1
[10] = tested on: T47D; experiment: Cytotoxicity against human T47D cells assessed as cell growth at 10 uM after 48 hrs by SRB assay relative to control; type: functional; settings: read-out: Activity; outline: as §3
[11] = tested on: MDA-MB-468; experiment: Cytotoxicity against human MDA-MB-468 cells assessed as cell growth at 10 uM after 48 hrs by SRB assay relative to control; type: functional; settings: MDA-MB-468, 48 h, read-out: Activity; outline: as §2
[12] = tested on: PC-3; experiment: Cytotoxicity against human PC3 cells after 48 hrs by SRB assay; type: functional, cell-based; settings: PC-3, 48 h
Outline: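 Second-stage NCI-60 panel run by the NCI Developmental Therapeutics Program, covering nine tumour subpanels. Five concentrations were tested: 0.01, 0.1, 1, 10 and 100 μM. Percentage growth at each level was plotted against log10 drug concentration. GI50, TGI and LC50 were read from these dose-response curves. Subpanel MID values were divided into the full-panel MID to give selectivity ratios.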

[13] = tested on: DU-145; experiment: Cytotoxicity against human DU145 cells after 72 hrs by MTT assay; type: functional, cell-based; settings: for IC50: DU-145, 72 h
Outline: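 DU-145 cells grown in RPMI-1640 with 5% heat-inactivated fetal calf serum at 37 °C, 5% CO2. About 2×10^3 cells per well were seeded and incubated for 24 h. Compounds were dissolved in DMSO freshly and diluted into medium (vehicle 0.1% DMSO), then cells were exposed for 72 h. MTT was added for 3 h at 37 °C and absorbance read at 570 nm.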

[14] = tested on: HL-60(TB); experiment: Cytotoxicity against human HL-60(TB) cells assessed as cell growth at 10 uM after 48 hrs by SRB assay relative to control; type: functional; settings: HL-60, 48 h, read-out: Activity
Outline: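 NCI Developmental Therapeutics Program 60-cell-line screen, first stage: a single dose of 10 μM against the panel, reported as percentage growth.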

[15] = tested on: MOLT-4; experiment: Cytotoxicity against human MOLT4 cells assessed as cell growth at 10 uM after 48 hrs by SRB assay relative to control; type: functional; settings: MOLT-4, 48 h, read-out: Activity; outline: as §2
[16] = tested on: A549; experiment: Cytotoxicity against human A549 cells assessed as cell growth at 10 uM after 48 hrs by SRB assay relative to control; type: functional; settings: A549, 48 h, read-out: Activity; outline: as §1
[17] = Cytotoxicity against human EKVX cells assessed as cell growth at 10 uM after 48 hrs by SRB assay relative to control; type: functional; settings: read-out: Activity; outline: as §1
[18] = tested on: HOP-62; experiment: Cytotoxicity against human HOP62 cells assessed as cell growth at 10 uM after 48 hrs by SRB assay relative to control; type: functional; settings: HOP-62, 48 h, read-out: Activity; outline: as §1
[19] = tested on: NCI-H226; experiment: Cytotoxicity against human NCI-H226 cells assessed as cell growth at 10 uM after 48 hrs by SRB assay relative to control; type: functional; settings: NCI-H226, 48 h, read-out: Activity; outline: as §2
[20] = tested on: NCI-H522; experiment: Cytotoxicity against human NCI-H522 cells assessed as cell growth at 10 uM after 48 hrs by SRB assay relative to control; type: functional; settings: NCI-H522, 48 h, read-out: Activity; outline: as §2
[21] = tested on: HCT-15; experiment: Cytotoxicity against human HCT15 cells assessed as cell growth at 10 uM after 48 hrs by SRB assay relative to control; type: functional; settings: HCT-15, 48 h, read-out: Activity; outline: as §1
[22] = tested on: KM12; experiment: Cytotoxicity against human KM12 cells assessed as cell growth at 10 uM after 48 hrs by SRB assay relative to control; type: functional; settings: KM12, 48 h, read-out: Activity; outline: as §1
[23] = tested on: SF-295; experiment: Cytotoxicity against human SF295 cells assessed as cell growth at 10 uM after 48 hrs by SRB assay relative to control; type: functional; settings: SF-295, 48 h, read-out: Activity; outline: as §2
[24] = tested on: SF-539; experiment: Cytotoxicity against human SF539 cells assessed as cell growth at 10 uM after 48 hrs by SRB assay relative to control; type: functional; settings: SF-539, 48 h, read-out: Activity; outline: as §2
[25] = tested on: SNB-19; experiment: Cytotoxicity against human SNB19 cells assessed as cell growth at 10 uM after 48 hrs by SRB assay relative to control; type: functional; settings: SNB-19, 48 h, read-out: Activity; outline: as §3
[26] = tested on: MDA-MB-435; experiment: Cytotoxicity against human MDA-MB-435 cells assessed as cell growth at 10 uM after 48 hrs by SRB assay relative to control; type: functional; settings: MDA-MB-435, 48 h, read-out: Activity; outline: as §2
[27] = tested on: OVCAR-5; experiment: Cytotoxicity against human OVCAR5 cells assessed as cell growth at 10 uM after 48 hrs by SRB assay relative to control; type: functional; settings: OVCAR-5, 48 h, read-out: Activity; outline: as §2
[28] = tested on: NCI/ADR-RES; experiment: Cytotoxicity against human NCI/ADR-RES cells assessed as cell growth at 10 uM after 48 hrs by SRB assay relative to control; type: functional; settings: read-out: Activity; outline: as §2
[29] = tested on: ACHN; experiment: Cytotoxicity against human ACHN cells assessed as cell growth at 10 uM after 48 hrs by SRB assay relative to control; type: functional; settings: read-out: Activity; outline: as §1

SMILES	growth at 10 µM [1] [%]	growth at 10 µM [2] [%]	growth at 10 µM [3] [%]	growth at 10 µM [5] [%]	growth at 10 µM [7] [%]	growth at 10 µM [8] [%]	growth at 10 µM [9] [%]	growth at 10 µM [10] [%]	growth at 10 µM [11] [%]	IC50 [12] [µM]	IC50 [13] [µM]	growth at 10 µM [14] [%]	growth at 10 µM [15] [%]	growth at 10 µM [16] [%]	growth at 10 µM [17] [%]	growth at 10 µM [18] [%]	growth at 10 µM [19] [%]	growth at 10 µM [20] [%]	growth at 10 µM [21] [%]	growth at 10 µM [22] [%]	other results
O=C1c2ccccc2C(=O)c2c1cc(Sc1ccccc1)c1nsnc21	106	112	92.8	110	87.3	66.7	95.9	93.2	87.3	> 15	> 15	83.9	31.1	106	97.8	110	102	94.9	93.9	99.5	growth at 10 µM [4]: 106%; growth at 10 µM [6]: 95%; growth at 10 µM [23]: 106%; growth at 10 µM [24]: 107%; growth at 10 µM [25]: 109%
CC(C)Sc1cc2c(c3nsnc13)C(=O)c1ccccc1C2=O	-31.5	-55.6	-91.7	12.4	-13.4	-35.9	-9.16	-24.4	-78.8	3.69	4.53	-41.2	-54.6	-8.14	-6.58	13.2	10.2	-59.5	15.3	19.3	growth at 10 µM [26]: -79.3%; growth at 10 µM [27]: -27.9%; growth at 10 µM [28]: -24.9%; growth at 10 µM [29]: 0.8%; Activity [13]: Dose-dependent effect; growth at 10 µM [23]: -16.6%; growth at 10 µM [24]: -47%; growth at 10 µM [25]: 21.9%
O=C1c2ccccc2C(=O)c2c1cc(Cl)c1nsnc21	103	0.21	76.1	102	23.5	-23.4	72.5	-54.6	-88.3	13.5	6.68	1.87	-34.1	103	82.2	75.8	100	89.5	96.8	95.9	growth at 10 µM [4]: 109%; growth at 10 µM [6]: 93.8%; growth at 10 µM [23]: 109%; growth at 10 µM [24]: 109%; growth at 10 µM [25]: 106%
Cc1cccc(C)c1Sc1cc2c(c3nsnc13)C(=O)c1ccccc1C2=O	122	67.5	86.6	115	59.9	30.6	82.4	66.8	45.9	6.74	7.88	47.8	32.6	90.2	82.4	90	78.3	61.4	47.5	96	growth at 10 µM [26]: 96.8%; growth at 10 µM [27]: 114%; growth at 10 µM [28]: 59.7%; growth at 10 µM [29]: 83.2%; growth at 10 µM [23]: 91.1%; growth at 10 µM [24]: 84.5%; growth at 10 µM [25]: 94.8%
COc1cccc(Sc2cc3c(c4nsnc24)C(=O)c2ccccc2C3=O)c1	94.2	82.6	104	103	76	87.1	93.8	69.1	93.5	> 15	> 15	84.5	35.8	110	105	61.8	95.3	82.4	71.9	97.1	growth at 10 µM [26]: 72.5%; growth at 10 µM [27]: 123%; growth at 10 µM [28]: 92.7%; growth at 10 µM [4]: 110%; growth at 10 µM [6]: 83.7%; growth at 10 µM [29]: 98.7%; growth at 10 µM [24]: 107%; growth at 10 µM [25]: 106%
